# Lmaj promast = Leishmania major promastigote growth inhibition, primary screen | Leishmania major promastigotes, resazurin fluorescence viability | 200,000 compounds, 9% hits | inhibition, % at 10 µM | AID 1063, 2008;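 also: promastigotes grown with compound for 44 hours at 28 °C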
# NLRP3 yeast inh = NALP3 inflammasome inhibitors in reconstituted yeast, primary screen, luminescence, uHTS; Yeast reconstituted NLRP3/ASC/caspase-1, beta-gal luminescence, 24 h; inhibition, % at 10 µM; 330,000 compounds, 0.39% hits;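 active = inhibition of 50% or more; inactive = inhibition below 50%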;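 also: plate controls were induced DMSO wells for no effect and uninduced yeast grown without galactose for full effect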
# T cruzi inh = inhibitors of intracellular T. cruzi growth, primary screen, luminescence, NIH3T3 host cells; 300,000 compounds, 1.4% hits; T. cruzi beta-gal in NIH3T3, 90 h; inhibition, % (concentration not given with the values);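 active = mean inhibition across valid replicates above about 55%, limit read from the data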;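 also: signal also drops with host cell toxicity which is not excluded here; 0% = plate median of DMSO wells and 100% = zero luminescence signal; higher percent means less beta-gal luminescence so fewer parasites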
#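 System: mouse NIH/3T3 fibroblasts infected with β-gal-expressing T. cruzi Tulahuen C4 / Input: NIH/3T3 cells, 5,000 per well / Buffer or medium: Low-serum DMEM with 2% FBS / Probe or stimulus: 5000 reporter trypomastigotes per well / Schedule: ≥90 h infection period, 3 h prior cell attachment / Measured by: GalScreen luminescence, 60 min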
# PolyA inh = polyadenylation inhibitors in yeast reporter cells, primary screen, luminescence, S. cerevisiae | S. cerevisiae SKY197-pL101 polyadenylation reporter, beta-gal luminescence; efflux-impaired pdr1/pdr3 knockout yeast; score 100 = 6 SD above DMSO | activity score, % at 12 µM | 300,000 compounds, 0.02% hits;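 active = lowest replicate activity score at least 50, where 100 means six control SD above control mean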;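 also: yeast exposed to compound for 9 h at 30 °C; higher score means more reporter readthrough which indicates perturbed polyadenylation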
# NALP1 inh = NALP1 inflammasome inhibitors in reconstituted yeast, colorimetric, S. cerevisiae, triplicate retest; S. cerevisiae NALP1/ASC/caspase-1 growth, X-gal OD620, 72 h; inhibition, % at 10 µM; 280,000 compounds, 0.61% hits; AID 2071, 2009; in the data active = inhibition mostly above about 24%, no sharp cut-off; inactive = mostly below about 32%
# Calb FLC = C. albicans growth inhibition with fluconazole, primary screen, CaCi-2 strain, Alamar Blue fluorescence; C. albicans CaCi-2 + fluconazole, 48 h; growth inhibition, % (no concentration beside the values); 300,000 compounds, 0.57% hits; AID 1979, 2009;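 active = growth inhibition above about 58% in most replicates, limit read from the data, passing the limit was not always enough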;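 also: all wells also contain fluconazole at 8 µg/ml as a sub-toxic cotreatment; 0% = median of DMSO wells and 100% = median of geldanamycin control wells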
# NALP3 confirm = NALP3 inhibitors retested in yeast, confirmation, luminescence, single concentration | shares compounds with NLRP3 yeast inh | yeast expressing human NALP3 | inhibition, % at 10 µM | 1,300 compounds, 81% hits | AID 435006, 2010; in the data active = inhibition above about 48%
# Casp1 ASC ctr = CASP1-PYCARD signaling inhibition in yeast, confirmatory test, counterassay for NLRP3 inhibitor program, one-dose; shares compounds with NLRP3 yeast inh; yeast expressing Caspase-1-ASC, luminescence counter screen; inhibition, % at 10 µM; 1,000 compounds, 66% hits
# NALP3 retest = NALP3 inhibitors in yeast, repeat test, confirmation, luminescence, single concentration, retest; shares compounds with NLRP3 yeast inh; yeast expressing human NALP3, luminescence read-out; inhibition, % at 10 µM; 1,000 compounds, 53% hits
# Numbers without * were called inactive; ? = inconclusive; nt = no result shown. Only a selection was taken, and hits are over-represented in it overall. Rule as the data show it, unless noted: active = inhibition above about 50%; inactive = the rest.
SMILES,Lmaj promast,NLRP3 yeast inh,T cruzi inh,PolyA inh,NALP1 inh,Calb FLC,NALP3 confirm,Casp1 ASC ctr,NALP3 retest
Cc1ccc(S(=O)(=O)Nc2ncnc3ccccc23)cc1,nt,5,3,4,27,-6,nt,nt,nt
COc1ccc(C2(NC(C)=O)CCN(Cc3cccnc3)CC2)cc1,nt,15,-1,14,11,4,nt,nt,nt
Cc1ccc(C(=O)NCc2ccc(N3CCN(C)CC3)cc2)cc1C,nt,7,11,-2,4,16,nt,nt,nt
CCCCCCCn1c(=O)c(C(=O)OC)c(N)c2ccccc21,nt,68*,18,-11,10,0,61*,93*,84*
CC(C)(C)n1nc(-c2ccc(Cl)cc2)c2c(N)ncnc21,-5,88*,48,-28,2,-6,94*,95*,90*
O=C(ONc1ccc(N=NC(=O)c2ccccc2O)cc1)c1ccccc1,0,21,-10,-23,22,-29,nt,nt,nt
COc1ccccc1OC(C)C(=O)Nc1ccc(S(=O)(=O)N2CCN(C)CC2)cc1 (stereo unspecified),nt,8,-1,-3,4,0,nt,nt,nt
COc1ccc(-c2cc3nc4ccccc4n3c(N)c2C#N)cc1,nt,68*,36,14,8,11,47,15,6
COc1cccc(NC(=O)c2cnn(-c3ccccc3)c2C)c1,nt,51*,-15,-22,9,-15,59*,50,44
COc1cccc2c1cc1c(=O)n(CC(=O)N3CCC(C)CC3)nc(C)n12,nt,6,6,-14,-2,9,nt,nt,nt
O=C(NC(=S)Nc1ccccc1N1CCCC1)c1ccccc1[N+](=O)[O-],12,nt,7,-7,11,1,nt,nt,nt
CCOc1ccc(S(=O)(=O)NCCC(=O)OCC(=O)Nc2cc(C)on2)cc1,nt,23,1,-13,nt,-2,nt,nt,nt
O=C1CNC(=S)N1CCc1ccccc1Cl,nt,22,-5,19,nt,?,nt,nt,nt
CN(C)c1ccc(C(C(=O)NCc2ccccc2)N(Cc2cccnc2)C(=O)c2snc(C(N)=O)c2N)cc1 (stereo unspecified),nt,-3,-5,-1,8,1,nt,nt,nt
O=C(Nc1cccc(F)c1)c1ccc2c(c1)OCCO2,nt,67*,14,35,12,5,70*,62*,60*
O=C(Nc1nc2cc3c(cc2s1)OCO3)C1CCCCC1,nt,56*,1,-12,16,-17,64*,56*,53*
COc1ccc(Cl)cc1C(=O)Nc1nc2ccccc2[nH]1,nt,72*,22,-41,38*,-6,78*,77*,72*
Cc1ccc(-c2cc(C(=O)O)n[nH]2)s1,1,13,-1,5,-16,3,nt,nt,nt
CC1=NNC(=O)/C1=C\c1cn(-c2ccccc2)nc1-c1cccs1,100*,54*,-9,-43,65*,32,74*,nt,nt
CCN1CCN(CCCN(Cc2ccco2)C(=S)Nc2ccc(Cl)c(C)c2)CC1,44,-3,-42,-9,12,2,nt,nt,nt
COc1ccc(Cn2c(=O)sc3ccccc3c2=O)cc1,18,51*,nt,nt,-19,nt,60*,60*,43
COc1cccc(-c2csc(NC3OC(=O)c4c3ccc(OC)c4OC)n2)c1 (stereo unspecified),nt,4,-1,1,6,-1,nt,nt,nt
CC1CN(C(=O)CCC(=O)NCCCN2CCN(Cc3ccccc3)CC2)c2cc(Cl)ccc2O1 (stereo unspecified),nt,-6,-22,-5,18,-9,nt,nt,nt
O=C1NC2(CCCCC2)Cc2ccccc21,3,22,-11,-8,-8,4,nt,nt,nt
OC(CN1CCNCC1)Cn1ccc2ccccc21 (stereo unspecified),nt,11,-9,-18,2,-7,nt,nt,nt
SMILES,Lmaj promast,NLRP3 yeast inh,T cruzi inh,PolyA inh,NALP1 inh,Calb FLC,NALP3 confirm,Casp1 ASC ctr,NALP3 retest
O=C(N/C(=C\c1ccc2c(c1)OCO2)C(=O)N1CCOCC1)c1ccccc1Br,nt,22,-4,-6,3,6,nt,nt,nt
COCCNCC(=O)C12CC3CC(CC(C3)C1)C2,8,18,-5,2,15,7,nt,nt,nt
C=C(CC[C@@H](O)C(C)(C)O)[C@H]1CC[C@]2(C)[C@@H]1CCC1[C@@]3(C)CCC(=O)C(C)(C)C3CC[C@]12C (stereo partly specified),nt,54*,nt,nt,nt,nt,46,52*,37
COc1ccc2c(c1)c(C(=O)CN1CCc3ccccc3C1)c(C)n2C,nt,16,?,-10,-4,-5,nt,nt,nt
Cc1ccc([N+](=O)[O-])cc1NC(=O)c1ccc(C(C)(C)C)cc1,-4,57*,-17,-8,-15,19,51*,44,28
COc1ccc(CCC(C)NCCc2ccc(Cl)cc2Cl)cc1 (stereo unspecified),nt,33,42,3,20,-10,nt,nt,nt
CCCCCc1nnc(NC(=O)OCCC)s1,-8,54*,-9,4,28,-1,73*,57*,47
O=C(/C=C/c1ccccc1Cl)Nc1ccccc1,nt,65*,6,15,-9,-7,75*,79*,74*
C#CCNC(=O)C1=C[C@H](C2CCCCC2)C[C@H](OCc2ccc(CO)cc2)O1,10,54*,-11,-6,-41,-6,54*,51*,33
COc1ccc(C(=O)c2no[n+]([O-])c2C(=O)c2ccc(OC)cc2)cc1,-6,70*,-15,-7,21,8,80*,81*,62*
Cc1ccc(S(=O)(=O)NC(CC(C)C)C(=O)NCc2ccco2)cc1 (stereo unspecified),3,7,-13,13,13,-9,nt,nt,nt
Cc1cc(C)cc(C(=O)/C=C2\NC(=O)CS2)c1,-6,66*,15,11,0,20,77*,80*,71*
Cc1ccc(C(C[N+](=O)[O-])c2c(-c3ccccc3O)[nH][nH]c2=O)cc1 (stereo unspecified),100*,51*,6,-63,114*,?,51*,77*,58*
C=CCn1c(CNC(=O)c2ccccc2F)nnc1SCC(=O)N1CCOCC1,nt,10,-7,0,22,11,nt,nt,nt
c1ccc2oc(SCc3cn4ccccc4n3)nc2c1,7,56*,7,-12,23,-8,69*,69*,53*
CCC1CCCCN1C(=O)COC(=O)c1ccc(Br)o1 (stereo unspecified),nt,11,nt,nt,nt,nt,nt,nt,nt
CCOC(=O)C1CCN(C(=O)C2COc3ccccc3O2)CC1 (stereo unspecified),nt,7,0,9,10,-1,nt,nt,nt

# Compound activity from PubChem.
